A selection: hits, their analogues and other compounds. The true share with any hit is near 3.1%.
Bfl-1 A1 inh: caspase 3/7 activation in MEF A1-2A-BIM cells, primary screen, A1 inhibitor project, cell-based, luminescence, HTS; caspase activation, % (no concentration beside the values); actives 0.066% (n = 330,000); Caspase-Glo 3/7 luminescence, 3 h; percent of clofoctol response, vehicle zero; AID 2462, 2010;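 active = over half of replicate activation scores above 10%, or exactly half above 10 with the replicate mean above 10; inconclusive = replicate mean below 10 yet half the replicates above 10; inactive = over half of replicates below 10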
T cruzi inh: inhibitors of intracellular T. cruzi growth, primary screen, luminescence, NIH3T3 host cells | T. cruzi beta-gal in NIH3T3, 90 h | inhibition, % (concentration not given with the values) | actives 1.4% (n = 300,000);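 active = mean inhibition across valid replicates above about 55%, limit read from the data; inconclusive = mean below that limit but half or more replicates reach it; inactive = mean below it, under half of replicates reach it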;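 also: signal also drops with host cell toxicity which is not excluded here; 0% = plate median of DMSO wells and 100% = zero luminescence signal; higher percent means less beta-gal luminescence so fewer parasites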
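System: mouse NIH/3T3 fibroblasts infected with β-gal-expressing T. cruzi Tulahuen C4 / Input: NIH/3T3 cells, 5,000 per well / Buffer or medium: Low-serum DMEM with 2% FBS / Probe or stimulus: 5000 reporter trypomastigotes per well / Schedule: ≥90 h infection period, 3 h prior cell attachment / Measured by: GalScreen luminescence, 60 min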
Beta cell apopt: inhibitors of cytokine-induced beta cell apoptosis, primary screen, luminescence. INS-1E cytokine-induced death, ATP luminescence, 48 h; percent of positive-control rescue, neutral wells zero. protection from apoptosis, % (no concentration beside the values). actives 0.8% (n = 300,000);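 active = Every replicate reaches about 75%, or at least half do and their mean reaches it too, limit read from the data; inconclusive = At least half of replicates reach the limit but their mean does not; inactive = Under half of replicates reach the limit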;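 also: 0% = cytokine-treated negative control wells and 100% = positive control rescue; higher means more ATP so stronger rescue from cytokine killing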
CSC inhib: cancer stem cell viability inhibitors, primary screen, luminescence. cancer stem cell-like cells viability. inhibition, % at 7.5 µM. actives 1.1% (n = 300,000). AID 2717, 2010; in the data active = inhibition above about 75%; inconclusive = no clear call, values can overlap the other calls; tested in HMLE shEcad cells
H9c2 TAG inh: inhibitors of triacylglycerol accumulation, primary screen, cell-based, uHTS, fluorescence, H9c2 | H9c2 cells, Nile Red lipid (TAG) fluorescence; cells loaded with 200 µM oleic acid | inhibition, % at 12.5 µM | actives 0.66% (n = 230,000) | AID 651582, 2012;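 active = pattern-corrected inhibition of lipid staining of at least 50% with the nuclear-stain viability signal not falling by more than 50%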;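 also: 0% = DMSO wells and 100% = triacsin C control wells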
Calb FLC: C. albicans growth inhibition with fluconazole, primary screen, CaCi-2 strain, Alamar Blue fluorescence | AID 1979, 2009 | C. albicans CaCi-2 + fluconazole, 48 h | growth inhibition, % (no concentration beside the values) | actives 0.57% (n = 300,000);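 active = growth inhibition above about 58% in most replicates, limit read from the data, passing the limit was not always enough; inconclusive = exactly half the replicates above a set limit; inactive = most replicates below a set limit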;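 also: all wells also contain fluconazole at 8 µg/ml as a sub-toxic cotreatment; 0% = median of DMSO wells and 100% = median of geldanamycin control wells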
The depositor's hits bear a star; u = inconclusive; x = not tested or not shown; + = active, no number.

SMILES	Bfl-1 A1 inh	T cruzi inh	Beta cell apopt	CSC inhib	H9c2 TAG inh	Calb FLC
O=C1c2ccccc2NC(c2ccc(-c3ccccc3F)o2)N1O (stereo unspecified)	-0.7	x	-2.3	10.5	14.2	x
O=[N+]([O-])c1ccc2nc(-c3ccccc3)[nH]c2c1	-7.6	-5.6	11.3	9.0	x	2.8
COc1ccc(S(=O)(=O)N2CCOC2CNC(=O)C(=O)NCCCN2CCCC2=O)cc1OC (stereo unspecified)	x	x	x	x	14.1	x
CCOC(=O)/C(C(=O)Nc1ccccc1Cl)=C1/NC(C)(C)Cc2ccccc21	0.6	-1.1	-3.1	4.0	x	6.0
COc1cc(C2/C(=C(\O)c3ccc4c(c3)OCCO4)C(=O)C(=O)N2c2nnc(C)s2)cc(OC)c1OC (stereo unspecified)	0.8	-18.5	-4.5	1.6	x	-0.5
O=c1c2ccccc2nc(/C=C/c2ccc([N+](=O)[O-])o2)n1CCCO	0.1	62.1*	2.2	14.2	-101.6	108.1*
COc1ccc(/C=N/Nc2cc(C)nc(NS(=O)(=O)c3ccc(C)cc3)n2)cc1	0.6	1.0	-4.5	-2.4	x	6.4
O=C1c2ccccc2NC(c2cnc3ccccc3n2)N1O (stereo unspecified)	-6.9	-4.5	-0.1	-11.4	12.9	104.2*
O=C1NC(=S)S/C1=C\c1cc2ccccc2nc1N1CCCCC1	-0.3	-25.5	19.5	113.8*	-0.5	8.9
Cc1[nH]cnc1C(=O)N/N=C/c1ccc([N+](=O)[O-])s1	-1.8	57.4*	12.3	8.6	x	13.5
COc1ccccc1C(=O)NNC(=S)NC(=O)c1ccco1	0.7	-18.3	84.1*	x	1.3	6.9
CCC(=O)N1CCN(c2ccc(Cl)cc2NC(=O)c2ccc3c(c2)OCCO3)CC1	0.8	13.4	-2.7	-12.6	17.2	89.6*
Cc1nc([N+](=O)[O-])cn1CC(=O)c1ccc(OC(F)(F)F)cc1	-0.2	-0.6	2.1	-9.7	x	2.2
Cc1ccc(NC(=S)NC(=O)C2CC2)cc1Cl	0.6	x	4.5	6.6	12.4	112.4*
CCC(C)Sc1cccc(-c2nc3ccc(C)cn3c2NCc2ccccc2)c1 (stereo unspecified)	-0.3	41.8	u	124.5*	3.5	-4.4
Nc1ccn([C@@H]2O[C@H](CNCc3ccc(C#CCCO)cc3)[C@@H](O)[C@H]2O)c(=O)n1	x	x	x	x	-5.3	x
CC(C)(C)c1ccc(C(=O)NC(=S)NNC(=O)COc2ccccc2)cc1	-0.4	-18.4	0.0	23.3	12.4	100.5*
COCCNC(=O)C1(C)CCN(C(=O)c2ccc3c(c2)C(C)(C)CCC3(C)C)C1 (stereo unspecified)	x	x	x	x	-14.1	x
O=C(Nc1ccccc1)C1=C(c2ccccc2)S(=O)(=O)CCS1(=O)=O	x	69.3*	x	x	92.5	31.7
O=[N+]([O-])c1nn(-c2ccccc2)[n+]([O-])c1N1CCN(c2ccccc2)CC1	0.7	84.7*	-1.6	-25.8	14.2	-10.4
CC(C)(C)c1nnc(N/N=C/c2cc(Br)ccc2O)n(N)c1=O	0.1	-30.9	95.1*	112.1*	x	-32.5
CCOc1ccc(S(=O)(=O)NCCC(=O)NCc2ccncc2)cc1	-0.1	-5.3	-2.7	28.3	3.6	-8.0
Cc1c(C=O)c(C=O)c(C)n1Cc1ccccc1	9.3*	-19.4	x	44.1	-0.5	7.3
COC(=O)c1c(-c2cccc3ccccc23)csc1NC(=O)Cc1ccc(OC)c(OC)c1	-0.9	57.3*	24.2	37.2	-56.9	-7.1
O=C(NC(CO)C(=O)OCc1ccccc1)OCc1ccccc1 (stereo unspecified)	x	x	x	x	0.4	x
SMILES	Bfl-1 A1 inh	T cruzi inh	Beta cell apopt	CSC inhib	H9c2 TAG inh	Calb FLC
CCn1nc(C)c(CN2CCCC(C(=O)c3cccc(OC(C)C)c3)C2)c1C (stereo unspecified)	-0.6	64.7*	25.1	3.0	x	-3.2
CCN1/C(=C2/SC(=S)NC2=O)Sc2ccccc21	-0.5	-18.7	3.7	3.4	4.6	u
Cc1cc([N+](=O)[O-])ccc1-c1ccc(C2Nc3ccccc3C(=O)N2O)o1 (stereo unspecified)	-0.3	38.6	69.8	131.2*	x	101.2*
C/C(=N\OCC(=O)OCC(=O)N(C)c1ccccc1)c1ccc2c(c1)OCO2	-0.8	x	-0.3	x	4.4	x
C=C[C@@H]1c2ccccc2N(S(=O)(=O)c2ccc(C)cc2)[C@H](c2ccc(OC(C)=O)cc2)C1(C#N)C#N	0.9	x	2.0	u	-21.7	x
CC1CCN(CCCNC(=O)c2ccc3c(=O)n(Cc4ccc(Cl)cc4)c(=S)[nH]c3c2)CC1	0.0	7.7	-6.3	88.0*	19.2	19.8
CCCCOc1ncnc2c1[nH]c1ccc(F)cc12	-0.6	-23.1	109.8*	u	x	20.5
NC(=O)c1c(NC(=O)c2ccncc2)sc2c1CCCC2	0.4	25.4	-1.3	x	-1.6	73.2*
CS(=O)(=O)c1ccc(Cl)c(C(=O)OCC(=O)NC2CCCCCCC2)c1	0.0	x	1.0	x	-7.7	x
CC1=[N+](C)c2ccc3ccccc3c2C1(C)C	-0.7	69.4*	98.5*	102.8*	10.3	22.7
O=C(Nc1cccc(-c2cn3cccnc3n2)c1)c1ccc(Br)o1	-0.4	71.4*	1.5	x	x	8.6
Cc1ccccc1N1CCN(CCCN2C(=O)CC(=C(c3ccccc3)c3ccccc3)C2=O)CC1	0.1	9.6	-8.8	-8.1	-14.9	-4.0
COc1cc([N+](=O)[O-])cc(/C=N/NC(=O)CSc2nnc(-c3ccccc3)n2C)c1O	1.5	2.0	-11.5	-4.0	x	-15.6
Cc1[nH]c2ccc(F)cc2c1CCN(Cc1cccnc1)C(=S)NC(C)(C)C	1.0	64.9*	-5.6	-4.0	x	3.0
CC(Sc1nnc(C2CC2)n1C1CC1)C(=O)N(C)Cc1cccc(F)c1 (stereo unspecified)	0.1	x	-13.1	x	4.7	x
Cc1ccc2[nH]c(=O)c(C3C(C#N)=C(N)Oc4c3ccc3cccnc43)cc2c1 (stereo unspecified)	0.3	-9.2	91.4*	7.2	-19.6	99.1*
COc1ccc(Cc2[nH]n3c(=O)c(Cl)c(C)nc3c2-c2ccccc2)cc1	0.5	-7.6	-1.6	9.7	-8.8	-7.3
COc1cc([N+](=O)[O-])cc(/C=N/NC(=O)c2cc(C)nc3ccccc23)c1O	-0.4	-17.9	-3.0	4.7	14.3	-2.3
Cc1ccc2c(=O)cc(C(=O)NC3CCS(=O)(=O)C3)oc2c1C (stereo unspecified)	x	-4.0	x	x	x	-1.6
O=C(O)c1ccc2c(c1)[C@@H]1C=CC[C@@H]1[C@H](c1ccccn1)N2	0.1	-2.7	-8.5	-26.1	-2.6	110.1*
Oc1ccc(N=Nc2ccc(Br)cc2)c(O)c1	-7.9	60.2*	24.2	91.8*	x	-2.7
COc1ccc(OC)c(S(=O)(=O)NC(=O)C2(C)CCN2C(=O)C2(c3ccc(Cl)cc3)CC2)c1 (stereo unspecified)	x	x	x	x	-3.2	x

Source: PubChem (several laboratories)
